How the values were obtained:
[1] = target: T1, Glutathione S-transferase Mu 1 (Mus musculus) (UniProt P10649); experiment: GST activity in the cytosols of liver of ICR/Ha mice, using 1-Chloro-2,4-dinitrobenzene as substrate; assay type: functional, tissue-based
T1 sequence (whole entry): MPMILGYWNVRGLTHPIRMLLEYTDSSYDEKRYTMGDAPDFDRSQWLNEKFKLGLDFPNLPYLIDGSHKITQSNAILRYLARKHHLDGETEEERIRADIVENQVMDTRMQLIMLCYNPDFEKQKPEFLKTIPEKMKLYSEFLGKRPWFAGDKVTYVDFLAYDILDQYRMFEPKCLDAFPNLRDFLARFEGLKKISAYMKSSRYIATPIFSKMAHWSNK
Procedure, shortened: (§1)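 Mice (6-8 wk, groups of 4-5, semipurified diet) dosed po once daily for 3 days with 10 μmol in 0.2 mL cottonseed oil/10% ethanol. Vehicle-only controls. Killed 24 h after the last dose. Tissue homogenized in phosphate buffer pH 7.5, then spun at 100000g for 1 h to give cytosol. CDNB conjugation read at 340 nm, 30 °C, pH 6.5 phosphate, 5 mM GSH, 1 mM CDNB. Units µmol/min/mg protein, mean ± SD; ratio = treated/control.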

[2] = target: T1, Glutathione S-transferase Mu 1 (Mus musculus); experiment: Ratio is the compound /control(Specific activity in liver(GST)); assay type: functional, tissue-based; procedure, shortened: as §1
[3] = target: T1, Glutathione S-transferase Mu 1 (Mus musculus); experiment: Ratio is the compound /control(Specific activity in lung); assay type: functional; procedure, shortened: as §1
[4] = target: T1, Glutathione S-transferase Mu 1 (Mus musculus); experiment: GST activity in the cytosols of small bowel mucosa of ICR/Ha mice was determined by using 1-Chloro-2,4-di nitrobenzene as the substrate.; assay type: functional; procedure, shortened: as §1
[5] = target: T1, Glutathione S-transferase Mu 1 (Mus musculus); experiment: Ratio is the compound /control(Specific activity in small bowel mucosa(GST)); assay type: functional; procedure, shortened: as §1
[6] = Ratio is the compound /control(SH level in liver); assay type: functional, Mus musculus
Procedure, shortened: (§2)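 Same dosing: 10 μmol po daily for 3 days in cottonseed oil/10% ethanol, vehicle controls, tissues taken 24 h after the last dose. Homogenate (phosphate pH 7.5) used at once. Ellman method: equal volume 4% sulfosalicylic acid, then supernatant plus 9 volumes of 0.1 mM DTNB in 0.1 M phosphate pH 8.0. Read spectrophotometrically. Units µmol SH/g tissue, mean ± SD; ratio = treated/control.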

[7] = target: T1, Glutathione S-transferase Mu 1 (Mus musculus); experiment: GST activity in the cytosols of the lung of ICR/Ha mice was determined by using 1-Chloro-2,4-dinitrobenzene as the substrate; assay type: functional; procedure, shortened: as §1
[8] = Tissue acid-soluble sulfhydryl levels of liver of ICR/Ha mice.; assay type: functional, Mus musculus; procedure, shortened: as §2
[9] = organism: Mus musculus; experiment: Ratio is the compound /control(SH in small bowel mucosa); assay type: functional; procedure, shortened: as §2
[10] = target: T1, Glutathione S-transferase Mu 1 (Mus musculus); experiment: GST activity in the cytosols of the forestomach of ICR/Ha mice was determined by using 1-Chloro-2,4-dinitrobenzene as the substrate; assay type: functional, tissue-based; conditions: Stomach; procedure, shortened: as §1
[11] = organism: Mus musculus; experiment: Tissue acid-soluble sulfhydryl levels of small bowel mucosa of ICR/Ha mice.; assay type: functional; procedure, shortened: as §2
[12] = target: T1, Glutathione S-transferase Mu 1 (Mus musculus); experiment: Ratio is the compound /control(Specific activity in forestomach); assay type: functional, tissue-based; conditions: Stomach; procedure, shortened: as §1
[13] = organism: Mus musculus; experiment: GST activity in the cytosols of small bowel mucosa of ICR/Ha mice was determined by using 1-Chloro-2,4-dinitrobenzene as the substrate.; assay type: functional; procedure, shortened: as §1
[14] = Tissue acid-soluble sulfhydryl levels of liver of ICR/Ha mice; assay type: functional, Mus musculus; procedure, shortened: as §2
[15] = organism: Mus musculus; experiment: Tissue acid-soluble sulfhydryl levels of small bowel mucosa of ICR/Ha mice; assay type: functional; procedure, shortened: as §2
[16] = organism: Mus musculus; experiment: GST activity in the cytosols of small bowel mucosa of ICR/Ha mice was determined by using 1-Chloro-2,4-dinitrobenzene as the substrate; assay type: functional; procedure, shortened: as §1
[17] = organism: Mus musculus; experiment: GST activity in the cytosols of small bowel mucosa of ICR/Ha mice was determined by using 1-Chloro-2,4-di nitrobenzene as the substrate; assay type: functional; procedure, shortened: as §1
[18] = organism: Mus musculus; experiment: Tissue acid-soluble sulfhydryl levels of small bowel mucosa of ICR/Ha mice. P < 0.005; assay type: functional; procedure, shortened: as §2
[19] = organism: Mus musculus; experiment: Tissue acid-soluble sulfhydryl levels of liver of ICR/Ha mice. P<0.005; assay type: functional; procedure, shortened: as §2

Structure (SMILES)	Specific activity (uM min-1 (mg of protein)-1) [1]	Ratio [2]	Ratio [3]	Specific activity (uM min-1 (mg of protein)-1) [4]	Ratio [5]	Ratio [6]	Specific activity (uM min-1 (mg of protein)-1) [7]	SH level [8] [µM/g]	Ratio [9]	Specific activity (uM min-1 (mg of protein)-1) [10]	SH level [11] [µmol/g]	Ratio [12]	Specific activity [13]	SH level [14] [µM/g]	SH level [15] [µmol/g]	Specific activity [16]	Specific activity [17]	SH level [18] [µM/g]	SH level [19] [µM/g]
C[C@@]12C=Cc3occc3C1CC[C@]13CC(=O)C(CCC12)C3 (some centres undefined)	3.67	2.6	1	1.84	6.1	1.3	0.28	11.8	1.6	1.05	10.4	1.6	–	–	–	–	–	–	–
CC(=O)OC[C@@]1(O)C[C@@]23CC[C@@H]4c5ccoc5CC[C@@]4(C)[C@@H]2CC[C@@H]1C3 [CAFESTOL ACETATE]	3.24	2.74	–	–	7.5	1.41	–	14.3	2	–	12	–	3 uM min-1 (mg of protein)-1	–	–	–	–	–	–
C[C@@]12C=Cc3occc3C1CC[C@]13CC(O)C(CCC12)C3 (some centres undefined)	3.57	2.5	0.8	1.72	5.7	1.1	0.23	–	1.7	1.01	–	1.5	–	9.5	10.9	–	–	–	–
CC(=O)OC1C[C@@]23CCC4c5ccoc5CC[C@@]4(C)C2CCC1C3 (some centres undefined)	2.24	1.3	1.1	1.83	5.1	1.8	0.29	13.3	1.5	0.83	8.3	1.1	–	–	–	–	–	–	–
CC(=O)OC[C@@]1(O)C[C@@]23CCC4C5=C(CC[C@@]4(C)C2CCC1C3)OCC5 (some centres undefined)	1.27	1.08	–	–	1	1.55	–	15.6	1.2	–	7.1	–	0.41 uM min-1 (mg of protein)-1	–	–	–	–	–	–
C[C@@]12CCc3occc3C1CC[C@]13CC(=O)C(CCC12)C3 (some centres undefined)	2.85	1.7	1.1	2.06	5.7	1.8	0.29	13.3	1.9	0.88	10.3	1.2	–	–	–	–	–	–	–
CC(=O)OC1C[C@@]23CCC4c5ccoc5C=C[C@@]4(C)C2CCC1C3 (some centres undefined)	3.68	2.6	1	2.06	6.9	1.1	0.3	–	1.7	0.94	–	1.4	–	10.1	10.8	–	–	–	–
C[C@@]12CC[C@@H]3OCC[C@@H]3C1CC[C@@]13CC(CCC12)[C@@](O)(CO)C3 (some centres undefined)	1.48	1.25	–	–	1.4	1.44	–	–	1.2	–	–	–	–	14.5	7.4	0.54 uM min-1 (mg of protein)-1	–	–	–
CC1(O)C[C@@]23CCC4c5ccoc5CC[C@@]4(C)C2CCC1C3 (some centres undefined)	2.26	1.4	1	–	3.6	2.1	0.27	16.3	1.6	0.76	–	1	–	–	8.6	–	1.3 uM min-1 (mg of protein)-1	–	–
C[C@@]12CCc3occc3C1CC[C@@]13CC(CCC12)C(O)(CO)C3 (some centres undefined)	3.35	2	1	1.36	3.8	2	0.26	14.9	1.5	0.91	7.9	1.2	–	–	–	–	–	–	–
C[C@@]12CCC3=C(CCO3)C1CC[C@@]13CC(CCC12)[C@@](O)(CO)C3 (some centres undefined)	1.22	1.04	–	–	1.1	1.18	–	11.9	1.1	–	6.5	–	0.42 uM min-1 (mg of protein)-1	–	–	–	–	–	–
C[C@@]12CCc3occc3C1CC[C@]13CC(O)C(CCC12)C3 (some centres undefined)	2.54	1.5	0.8	–	4.2	1.7	0.2	12.8	2.2	0.91	–	1.2	–	–	11.9	–	1.52 uM min-1 (mg of protein)-1	–	–
CC1(O)C[C@@]23CCC4c5ccoc5C=C[C@@]4(C)C2CCC1C3 (some centres undefined)	2.59	1.8	0.8	1.34	4.5	0.9	0.24	–	1.2	0.92	–	1.4	–	8.3	7.7	–	–	–	–
CC(=O)OC[C@@]1(O)C[C@@]23CCC4[C@H]5CCO[C@H]5CC[C@@]4(C)C2CCC1C3 (some centres undefined)	1.25	1.06	–	–	1	1.42	–	–	1.4	–	–	–	0.41 uM min-1 (mg of protein)-1	–	–	–	–	8.2	14.3
C[C@@]12C=Cc3occc3C1CC[C@@]13CC(CCC12)C(O)(CO)C3 (some centres undefined)	4.3	3	1	2.21	7.3	1.5	0.29	13	2.1	1.4	13.1	2.1	–	–	–	–	–	–	–
C[C@@]12C=Cc3occc3C1CC[C@]13CCC(CCC12)C3 (some centres undefined)	3.06	2.1	1.2	–	3.9	1.1	0.36	–	1.2	0.63	–	0.9	–	9.5	7.8	–	1.18 uM min-1 (mg of protein)-1	–	–
C[C@@]12CCc3occc3C1CC[C@]13CCC(CCC12)C3 (some centres undefined)	2.62	1.6	1.3	–	2.6	1.7	0.33	13	1.6	0.85	–	1.1	–	–	8.4	–	0.95 uM min-1 (mg of protein)-1	–	–
